Measurements from the RNAGym collection of RNA variant scans (doi:10.1126/science.aae0568).
Fewer inactive variants are shown than the library holds.

B1: tRNA (parent)
chain: GUUCCGUUGGCGUAAUGGUAACGCGUCUCCCUCCUAAGGAGAAGACUGCGGGUUCGAGUCCCGUACGGAACG

Variants of: B1
Assay: yeast fitness relative to wild type (ratio to wild type); higher = fitter; tRNA-Arg(CCU), competitive growth, 37 C, YPD
In short: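 Variants of the tRNA-Arg(CCU) gene were chemically synthesised with a 3% per-site mutation rate across 69 sites and placed at the native genomic locus in Saccharomyces cerevisiae. Six parallel replicates of the pooled strains were competed in YPD at 37°C for 24 hours, and gene amplicons from the start and end populations were read by 100-nucleotide paired-end sequencing. Darwinian fitness relative to wild type was derived from changes in genotype frequencies. Genotypes required ≥ 100 starting reads, and estimates < 0.5 were set to 0.5.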

Which yeast fitness does the source give for GUUGCGUUCGCGUAAUGGUAACGCGUCUCCCUCCCAAGGAAAAGACUGCGGGUUUGAGACCCGUACGGAUCG [C4G G9C U35C G41A C55U U59A A70U] here?
Its yeast fitness is no more than 0.5.

For GUUGCGUUGUCGUAAUGGUUACGCGUCUCCCUCGUAGGGAGAAGACUGCGGGUUCGAGUCCCGUAUGGAACG [C4G G10U A20U C34G A37G C66U], which yeast fitness is on record?
The yeast fitness was no more than 0.5.

With GUUGCGUUCGCGUAAUGGUAACGCGUCUCCCUCCUAACGAGAAGACUGCGGGUUCGAGUCCCGUACGAAACG [C4G G9C G38C G68A] as the variant, how does the yeast fitness read?
The yeast fitness was no more than 0.5.

Which yeast fitness does the source give for GUUGCGUUGACGUAAUGGUAAGGCGUCUCCCUCCUAAGGAGAAGACUGCGGGUUAGAGUCCCGUACGGAACG [C4G G10A C22G C55A] here?
Its yeast fitness is 0.555.

Which yeast fitness does the source give for GUUGCGUUGCCGUAAUGGUAACGCGUCUCCCUCCUAAGGAGAAGAGUGCGGGUUCGAGUCCCGUACGGAACG [C4G G10C C46G] here?
Its yeast fitness is 0.632.

For GUUGCGUUACCGUAAUGGUAACGCGUCUACCUCCUAAGGAGAAGACUGCGGGCUCGAGUCCUGUACGGAACG [C4G G9A G10C C29A U53C C62U], which yeast fitness is on record?
Its yeast fitness is no more than 0.5.

With GUUGCGUUGCCGUAAUGGUAACGCGCGUCCCUCCUAGGAAGAAGACUGCGGGUUCGAGUCCCGUACGGAACG [C4G G10C U26C C27G A37G G39A] as the variant, how does the yeast fitness read?
The yeast fitness was no more than 0.5.

Which yeast fitness does the source give for GUUGCGUUGACGUAAUGGUAACGCGUCUCCCUCCUAAGGACAAGACUGCGGGUUCGAGUCCGGUACGGAACG [C4G G10A G41C C62G] here?
The yeast fitness was 0.572.

For GUUGCGUUGGCCUAAUGGUAACGCGUCUCCCUCCUAAGGGGAAGACUGCGGGUUCGAGUCCCGUACGGAACG [C4G G12C A40G], which yeast fitness is on record?
Its yeast fitness is no more than 0.5.

Which yeast fitness does the source give for GUUGCGUUGGCGUAAUAGUAACGCGUCUCCCUCCUAAGGAGAGGACUGCGGGUUCGAGUCCCGUACGGAACG [C4G G17A A43G] here?
The yeast fitness was no more than 0.5.

With GUUGCGUUGGCAUAAUGGUAACGCGUCUCCCUCCUAAGGAGAAGACUGCGGGUUCGAGUCCCGUACGGAACG [C4G G12A] as the variant, how does the yeast fitness read?
Its yeast fitness is 0.781.

For GUUGCGUUCGCGUAAUGGUAACGCGUCUCCCUCCUAAGGAGUAGACUGCGGGUUGGAGUCCCGUACGGAACG [C4G G9C A42U C55G], which yeast fitness is on record?
The yeast fitness was no more than 0.5.

With GUUGCGUUGCCCUAAUGGUACCGCGUCUCCCUCCUAAGGAGAAGACUCCGGGUUCGGGUCCCGUACGGAACG [C4G G10C G12C A21C G48C A57G] as the variant, how does the yeast fitness read?
The yeast fitness was 0.527.

Which yeast fitness does the source give for GUUGCGUUGGCAUAAUGGUAACGCGUCUCCCUCCUAAGGAGAUGCCUGCGGGUUCGAGUCCCGUACCGAACG [C4G G12A A43U A45C G67C] here?
Its yeast fitness is no more than 0.5.

Which yeast fitness does the source give for GUUGCAUUGCCGUAAUGGAAACGGGUCUCCCUCCUAAGGAGAGGACUGCGGGUUCGAGUCGCGUUCGGAACG [C4G G6A G10C U19A C24G A43G C61G A65U] here?
Its yeast fitness is 0.576.

With GUUGCGUUCACGUAAUGGUAACGUGUCUCCCUCCUAAGGAGAAGACUGCGGGUUCGAGUCCCGUACGGAACG [C4G G9C G10A C24U] as the variant, how does the yeast fitness read?
Its yeast fitness is no more than 0.5.

For GUUGCGUUGGCAUAAUGGUAACGCGACUCCCUCCUAAGGAGAAGACUGCGGGUUCGAGUCCCGUACGGAACG [C4G G12A U26A], which yeast fitness is on record?
The yeast fitness was no more than 0.5.

For GUUGCCUUGGCGUAAUGGUAACGCGUCUCACUCCUAAGGAGAAGACUGCGGGUUCGAGUCCCGUACGGAACG [C4G G6C C30A], which yeast fitness is on record?
The yeast fitness was no more than 0.5.

Which yeast fitness does the source give for GUUGCGUUCGCGUAAUGGUAAAGCGUCUCCCUCCUAAGGAGAAGACUGCGGGUUCGAGUCCCGUACGUAACG [C4G G9C C22A G68U] here?
The yeast fitness was no more than 0.5.

Which yeast fitness does the source give for GUUGCGUUGACGUAAUGGUAACGCGUGUCCCUCCUAAGGAGAAGUCUGGGGGUUAGAGUCCCGUACGGAACG [C4G G10A C27G A45U C49G C55A] here?
The yeast fitness was 0.617.

Which yeast fitness does the source give for GUUGCCUUGGCGUAAUGGUAACGCGUCUCCCUCCUAAGGAGAAGACUGCGGGUUCGAGUCCCGUACGGAACG [C4G G6C] here?
The yeast fitness was 0.657.

Which yeast fitness does the source give for GUUGCGUUGGCGUAAUAGUAACGCGUCUCCCUCCUGAGGAGAAGAUUGCGGGUUCGAGUCCCGUACGGAACG [C4G G17A A36G C46U] here?
Its yeast fitness is no more than 0.5.

For GUUGCGUUGUCGUUAUGGUAACGUGUCUCCCUUCUAAGGAGAAGACUGCGGAUUCGAGUCCCGUAUGGAACG [C4G G10U A14U C24U C33U G52A C66U], which yeast fitness is on record?
Its yeast fitness is no more than 0.5.

Which yeast fitness does the source give for GUUGCAUUGGCGUAAUGGUAACACGUCUCCCUCCUAAGGAGAGGACUGCGGGUUCGAGUCCCGUACGGUGCG [C4G G6A G23A A43G A69U A70G] here?
Its yeast fitness is no more than 0.5.

For GUUGCGUUAGCGUAAUGGUAACGCGUCCCCCUCCUAAGAAGAAGACUGCGGGUUCGAGUCCCGUACGGAACG [C4G G9A U28C G39A], which yeast fitness is on record?
The yeast fitness was no more than 0.5.

Which yeast fitness does the source give for GUUGCGUUAGCGUAAUGGUAACGCGUCUCCCUCCUAAGAAGAAGACUGCGGGUUCGAGUCCCGUUCGGUACG [C4G G9A G39A A65U A69U] here?
The yeast fitness was no more than 0.5.

With GUUGCGUUGACGUAAUGGUAACGCGUCUCGCUCCUAAGGAGAGGACUGCGGGUUCGAGUCCCGUACGGAACG [C4G G10A C30G A43G] as the variant, how does the yeast fitness read?
The yeast fitness was 0.659.

For GUUGCCUGGGCGUAAUAGUAACACGUCUCCCUCCUAAGGAGAAGAGUGCGGGUUCGAGUACCGUACGGAACG [C4G G6C U8G G17A G23A C46G C60A], which yeast fitness is on record?
Its yeast fitness is 0.567.

Which yeast fitness does the source give for GUUGCGUUGCCCUAAUGGUACCGCGUCUCCCUCCUAAGGAGAAGACUCCGGGUUCGAGUCCCGUACGGAACG [C4G G10C G12C A21C G48C] here?
The yeast fitness was no more than 0.5.

For GUUGCGUUGGCAUAAUGGUAACGCGUCUCUCUCCUAAGGAGAAGACUGCGGGUUCGAGUCCCAUACGCAACG [C4G G12A C30U G63A G68C], which yeast fitness is on record?
The yeast fitness was 0.574.

Which yeast fitness does the source give for GUUGCGUUCGCGUAAUGGUAAAGCGUCUCCCUCCUAAGGAGAAGACUGCGGGUUCGAGUCCCGUACAGAACG [C4G G9C C22A G67A] here?
The yeast fitness was no more than 0.5.

Which yeast fitness does the source give for GUUGCGUUACCGUAAUGGUAACGCGUCUACCUCCUAAGGAGAAGACUGCUGGUUCGAGGCCCGUACGGAACG [C4G G9A G10C C29A G50U U59G] here?
Its yeast fitness is 0.599.

For GUUGCGUUGGCAUAAUGGUAACGCGUCUCCCUCCUAAGGAGAAGACUGCGGGUUCGAGUCCCGUAGGGAACG [C4G G12A C66G], which yeast fitness is on record?
The yeast fitness was 0.503.

For GUUGCGUUACCGUAAUGGUAACGCGUCUACCUCCUAGGGAGAAGACUGCUGGUUCGAGGCCCGUACGGAACG [C4G G9A G10C C29A A37G G50U U59G], which yeast fitness is on record?
Its yeast fitness is no more than 0.5.

For GUUGCGUUGACGUAAUGGUAACGCGUCUUCCUCCUAAGGAGAAGAGUGCGGGUUCGAGUCCCGUACGGAACG [C4G G10A C29U C46G], which yeast fitness is on record?
The yeast fitness was no more than 0.5.

With GUUGCAUUGGCGUAAUGGUAACACGUCUCCCUCCUAAGGAGAGGACUGCGGGUUUGAGUCCCGUACGGAACG [C4G G6A G23A A43G C55U] as the variant, how does the yeast fitness read?
Its yeast fitness is no more than 0.5.

Which yeast fitness does the source give for GUUGCGUUCGCGUAAUGGUAACGCGUCUCCCUCCUAAGGAAAAGACUGCGGGUUUGAGACCCGUACGGAACG [C4G G9C G41A C55U U59A] here?
The yeast fitness was no more than 0.5.
